How the values were obtained:
Format in all cases: functional
Mythimna separata [1] = test: Larvicidal activity against Mythimna separata (Oriental armyworm) in compound treated corn leaves at 100 mg/L at 25 +/- 1 degC measured after 4 days
Mythimna separata [2] = test: (§1) Larvicidal activity against Mythimna separata (Oriental armyworm) in compound treated corn leaves at […] at 25 +/- 1 degC measured after 4 days
Mythimna separata [3] = test: Larvicidal activity against Mythimna separata (Oriental armyworm ) in compound treated corn leaves at 0.5 mg/L at 25 +/- 1 degC measured after 4 days
Procedure, shortened: (§2)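 Foliar-application assay on laboratory-reared Oriental armyworm (Mythimna (Pseudaletia) separata), run at 25 ± 1 °C. Larvae were scored dead or alive, and mortality was corrected by Abbott's formula on a 0–100% scale, where 0 = no activity and 100 = total kill. Bioassays were repeated as statistics required.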

Mythimna separata [4] = test: Larvicidal activity against Mythimna separata (Oriental armyworm) in compound treated corn leaves at 1 mg/L at 25 +/- 1 degC measured after 4 days; procedure, shortened: as §2
Mythimna separata [5] = test: as §1; remark: listed apart in the source
Mythimna separata [6] = test: Larvicidal activity against Mythimna separata (Oriental armyworm) in compound treated corn leaves at 5 mg/L at 25 +/- 1 degC measured after 4 days
Mythimna separata [7] = test: Larvicidal activity against Mythimna separata (Oriental armyworm) in compound treated corn leaves at 10 mg/L at 25 +/- 1 degC measured after 4 days
Mythimna separata [8] = test: Larvicidal activity against Mythimna separata (Oriental armyworm) in compound treated corn leaves at 25 mg/L at 25 +/- 1 degC measured after 4 days
Mythimna separata [9] = test: Larvicidal activity against Mythimna separata (Oriental armyworm) in compound treated corn leaves at 50 mg/L at 25 +/- 1 degC measured after 4 days; procedure, shortened: as §2

| Structure (SMILES) | Activity (Mythimna separata [1]) [%] | Activity (Mythimna separata [2]) [%] | Activity (Mythimna separata [3]) [%] | Activity (Mythimna separata [4]) [%] | Activity (Mythimna separata [5]) [%] | Activity (Mythimna separata [6]) [%] | Activity (Mythimna separata [7]) [%] | Activity (Mythimna separata [8]) [%] | Activity (Mythimna separata [9]) [%] |
| --- | --- | --- | --- | --- | --- | --- | --- | --- | --- |
| O=C(NC(=O)c1ccccc1Cl)Nc1ccc(OC(F)(F)F)cc1 [TRIFLUMURON] | 0 | 20 | 40 | 95 | 100 | 100 | 100 | 100 | 100 |
| O=C(NC(=O)c1c(F)cccc1F)Nc1ccc(Cl)cc1 [DIFLUBENZURON] | 0 | 45 | 100 | 100 | 100 | 100 | 100 | 100 | 100 |
| CNC(=O)ON=C(C)SC [METHOMYL] | 100 |  |  |  | 0 | 62 | 100 |  |  |
| Cc1cccc(OC(=O)N(C)SN(C(=O)NC(=O)c2c(F)cccc2F)c2ccc(C(F)(F)F)cc2)c1 [Penfluron-S-MTMC] |  | 15 | 95 | 100 | 100 | 100 | 100 | 100 | 100 |

Reference: ChEMBL document CHEMBL3045515, “Insecticidal benzoylphenylurea-S-carbamate: a new propesticide with two effects of both benzoylphenylureas and carbamates” (2007)
